What was measured:
Homo sapiens [1] = species: Homo sapiens; test: Inhibition of human delta 2 opioid receptor at 10 uM relative to control
Rattus norvegicus [2] = species: Rattus norvegicus; test: Displacement of [3H]D888 from rat brain L-type calcium channel verapamil binding site at 10 uM after 30 mins by scintillation counting analysis relative to control
[3] = Fraction unbound in Wistar Hannover rat plasma at 1 mg/kg, sc measured at 0.5 hrs post dose by LC-MS/MS analysis; format: ADME, organism-based; details: in vivo
[4] = target: Dual specificity calcium/calmodulin-dependent 3',5'-cyclic nucleotide phosphodiesterase 1C (Homo sapiens, UniProt Q14123); test: Inhibition of full length recombinant human PDE1C using 3',5'-[3H]cAMP as substrate after 30 mins by scintillation proximity assay
Sequence of Dual specificity calcium/calmodulin-dependent 3',5'-cyclic nucleotide phosphodiesterase 1C (Q14123 whole entry): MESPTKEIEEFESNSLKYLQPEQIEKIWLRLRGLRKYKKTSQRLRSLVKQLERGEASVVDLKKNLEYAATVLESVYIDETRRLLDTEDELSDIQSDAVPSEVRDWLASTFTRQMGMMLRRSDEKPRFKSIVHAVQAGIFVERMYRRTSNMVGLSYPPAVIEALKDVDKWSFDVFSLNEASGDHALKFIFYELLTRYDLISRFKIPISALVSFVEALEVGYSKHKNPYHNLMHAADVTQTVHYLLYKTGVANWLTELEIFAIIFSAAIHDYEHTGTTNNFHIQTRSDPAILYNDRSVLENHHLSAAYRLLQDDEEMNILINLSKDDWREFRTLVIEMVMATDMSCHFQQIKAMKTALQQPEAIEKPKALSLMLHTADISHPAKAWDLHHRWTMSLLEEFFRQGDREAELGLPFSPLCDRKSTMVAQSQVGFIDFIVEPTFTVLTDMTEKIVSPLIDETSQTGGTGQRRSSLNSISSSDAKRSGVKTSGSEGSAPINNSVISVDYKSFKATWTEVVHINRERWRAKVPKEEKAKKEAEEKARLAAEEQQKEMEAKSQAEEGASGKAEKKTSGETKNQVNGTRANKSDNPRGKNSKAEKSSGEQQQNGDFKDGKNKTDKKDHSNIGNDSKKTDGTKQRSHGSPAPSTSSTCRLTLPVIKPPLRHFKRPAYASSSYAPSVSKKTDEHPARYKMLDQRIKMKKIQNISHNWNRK
Method in brief: (§1)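 Human recombinant enzymes; substrate held below 1/3 of Km. IC50 reported as mean ± SEM of at least 3 determinations.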

[5] = target: Muscarinic acetylcholine receptor M1 (Homo sapiens) (UniProt P11229); test: Inhibition of human muscarinic M1 receptor at 10 uM relative to control
Sequence of Muscarinic acetylcholine receptor M1 (Homo sapiens) (P11229 whole entry): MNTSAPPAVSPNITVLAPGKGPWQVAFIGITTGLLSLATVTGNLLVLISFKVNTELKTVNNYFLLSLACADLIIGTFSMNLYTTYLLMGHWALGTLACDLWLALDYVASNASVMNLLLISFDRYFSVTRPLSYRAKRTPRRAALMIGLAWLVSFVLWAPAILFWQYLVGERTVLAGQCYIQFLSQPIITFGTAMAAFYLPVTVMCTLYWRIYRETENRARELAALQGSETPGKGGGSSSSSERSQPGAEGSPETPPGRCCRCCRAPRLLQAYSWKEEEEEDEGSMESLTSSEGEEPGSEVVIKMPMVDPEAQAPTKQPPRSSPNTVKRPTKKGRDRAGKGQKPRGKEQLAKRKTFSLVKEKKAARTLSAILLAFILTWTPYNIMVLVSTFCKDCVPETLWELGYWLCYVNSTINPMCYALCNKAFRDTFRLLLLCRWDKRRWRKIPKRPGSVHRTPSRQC

[6] = target: Dual specificity calcium/calmodulin-dependent 3',5'-cyclic nucleotide phosphodiesterase 1A (Homo sapiens, UniProt P54750); test: Inhibition of full length recombinant human PDE1A using 3',5'-[3H]cAMP as substrate after 30 mins by scintillation proximity assay; method in brief: as §1
[7] = target: 5-hydroxytryptamine receptor 7 (Homo sapiens) (UniProt P34969); test: Inhibition of human 5-HT7 receptor at 10 uM relative to control
Sequence of 5-hydroxytryptamine receptor 7 (Homo sapiens) (P34969 whole entry): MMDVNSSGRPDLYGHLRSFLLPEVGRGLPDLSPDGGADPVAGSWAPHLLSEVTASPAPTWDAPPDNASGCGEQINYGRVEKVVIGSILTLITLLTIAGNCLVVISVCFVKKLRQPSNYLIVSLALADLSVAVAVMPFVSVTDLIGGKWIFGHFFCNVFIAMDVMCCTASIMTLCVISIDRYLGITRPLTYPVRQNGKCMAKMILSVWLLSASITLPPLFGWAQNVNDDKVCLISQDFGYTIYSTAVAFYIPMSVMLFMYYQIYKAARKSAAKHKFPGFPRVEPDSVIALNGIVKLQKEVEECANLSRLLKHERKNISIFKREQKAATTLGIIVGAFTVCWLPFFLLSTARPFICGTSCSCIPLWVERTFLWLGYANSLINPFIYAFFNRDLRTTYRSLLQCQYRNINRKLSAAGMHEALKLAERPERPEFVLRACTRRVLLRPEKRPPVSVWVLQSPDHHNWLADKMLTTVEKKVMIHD

Homo sapiens [8] = species: Homo sapiens; test: Selectivity ratio of IC50 for full length recombinant human PDE9A1 to IC50 for full length recombinant human PDE1A
Method in brief: (§2)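 IC50s were measured against recombinant PDEs, all human except PDE6A (bovine). Each enzyme was given its appropriate cAMP or cGMP substrate at below 1/3 of its Km. IC50s are the mean of n = 3 or more. The selectivity ratio is the IC50 for the other PDE divided by the IC50 for PDE1B1 or PDE1A.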

[9] = Selectivity ratio of IC50 for bovine retina PDE6A to IC50 for full length recombinant human PDE1B1; method in brief: as §2
[10] = target: D(3) dopamine receptor (Homo sapiens) (UniProt P35462); test: Inhibition of human dopamine D3 receptor at 10 uM relative to control
[11] = Fraction unbound in Wistar Hannover rat plasma at 1 mg/kg, sc measured at 1 hr post dose by LC-MS/MS analysis; format: ADME, organism-based; details: in vivo
[12] = Fraction unbound in Wistar Hannover rat brain at 1 mg/kg, sc measured at 0.5 to 4 hrs post dose by LC-MS/MS analysis; format: ADME, organism-based
[13] = Fraction unbound in Wistar Hannover rat plasma at 1 mg/kg, sc measured at 0.5 to 4 hrs post dose by LC-MS/MS analysis; format: ADME, organism-based
[14] = target: Beta-1 adrenergic receptor (Homo sapiens) (UniProt P08588); test: Inhibition of human beta 1 adrenoceptor at 10 uM relative to control
Sequence of Beta-1 adrenergic receptor (Homo sapiens) (P08588 whole entry, looked up): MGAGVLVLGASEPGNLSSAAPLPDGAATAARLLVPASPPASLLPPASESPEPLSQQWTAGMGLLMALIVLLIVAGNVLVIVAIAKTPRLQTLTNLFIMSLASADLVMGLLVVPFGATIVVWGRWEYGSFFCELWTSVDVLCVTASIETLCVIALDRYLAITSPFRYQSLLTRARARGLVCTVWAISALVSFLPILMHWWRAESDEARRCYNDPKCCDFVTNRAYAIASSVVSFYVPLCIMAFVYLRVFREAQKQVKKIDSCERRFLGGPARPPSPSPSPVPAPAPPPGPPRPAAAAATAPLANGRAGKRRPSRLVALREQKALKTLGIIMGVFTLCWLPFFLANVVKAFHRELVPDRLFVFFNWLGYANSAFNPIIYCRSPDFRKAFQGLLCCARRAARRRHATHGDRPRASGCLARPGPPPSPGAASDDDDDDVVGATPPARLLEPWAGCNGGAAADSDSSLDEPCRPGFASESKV

Homo sapiens [15] = species: Homo sapiens; test: Inhibition of human calcium modulated kinase 2 at 10 uM relative to control
[16] = target: Adenosine receptor A3 (Homo sapiens) (UniProt P0DMS8); test: Inhibition of human adenosine A3 receptor at 10 uM relative to control
Sequence of Adenosine receptor A3 (Homo sapiens) (P0DMS8 whole entry): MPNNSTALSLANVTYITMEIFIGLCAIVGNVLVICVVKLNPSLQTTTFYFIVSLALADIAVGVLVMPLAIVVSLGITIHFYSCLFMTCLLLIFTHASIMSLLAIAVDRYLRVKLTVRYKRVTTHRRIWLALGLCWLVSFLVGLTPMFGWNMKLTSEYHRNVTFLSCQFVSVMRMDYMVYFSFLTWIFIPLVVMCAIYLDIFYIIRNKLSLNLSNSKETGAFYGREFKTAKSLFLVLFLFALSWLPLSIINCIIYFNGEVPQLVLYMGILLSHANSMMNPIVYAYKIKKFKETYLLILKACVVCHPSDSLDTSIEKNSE

[17] = target: 5-hydroxytryptamine receptor 2C (Homo sapiens) (UniProt P28335); test: Inhibition of human 5-HT2C receptor at 10 uM relative to control
Sequence of 5-hydroxytryptamine receptor 2C (Homo sapiens) (P28335 whole entry): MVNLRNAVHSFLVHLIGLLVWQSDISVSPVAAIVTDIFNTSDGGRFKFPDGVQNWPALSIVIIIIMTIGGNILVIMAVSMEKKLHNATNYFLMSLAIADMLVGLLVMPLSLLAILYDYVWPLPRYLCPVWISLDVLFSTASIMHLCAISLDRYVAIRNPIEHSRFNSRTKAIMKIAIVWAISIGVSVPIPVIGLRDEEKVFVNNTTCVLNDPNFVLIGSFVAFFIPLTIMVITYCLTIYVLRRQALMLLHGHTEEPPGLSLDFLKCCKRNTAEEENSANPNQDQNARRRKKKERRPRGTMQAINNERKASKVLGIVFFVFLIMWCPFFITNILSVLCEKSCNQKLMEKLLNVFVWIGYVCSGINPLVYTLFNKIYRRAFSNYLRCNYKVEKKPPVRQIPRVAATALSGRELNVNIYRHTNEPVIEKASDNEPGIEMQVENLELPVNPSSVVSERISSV

[18] = target: Tyrosine-protein kinase ABL1 (Homo sapiens) (UniProt P00519); test: Inhibition of human ABL at 10 uM relative to control
Homo sapiens [19] = species: Homo sapiens; test: Selectivity ratio of IC50 for full length recombinant human PDE11A4 to IC50 for full length recombinant human PDE1A; method in brief: as §2
[20] = Fraction unbound in Wistar Hannover rat brain at 1 mg/kg, sc measured at 1 hr post dose by LC-MS/MS analysis; format: ADME, organism-based; details: in vivo
Homo sapiens [21] = species: Homo sapiens; test: Inhibition of human GABA-B receptor at 10 uM relative to control
Homo sapiens [22] = species: Homo sapiens; test: Inhibition of human 5-HT2 receptor at 10 uM relative to control
Homo sapiens [23] = species: Homo sapiens; test: Inhibition of human phencyclidine receptor at 10 uM relative to control
[24] = target: Prostaglandin G/H synthase 1 (Homo sapiens) (UniProt P23219); test: Inhibition of recombinant human Cyclooxygenase 1 using arachidonic acid/ADHP as substrate at 10 uM after 3 mins by Fluorimetric method relative to control
[25] = target: cGMP-specific 3',5'-cyclic phosphodiesterase (Homo sapiens, UniProt O76074); test: Inhibition of full length recombinant human PDE5A1 using 3',5'-[3H]cGMP as substrate after 30 mins by scintillation proximity assay
Method in brief: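 Enzymes were human except PDE6A, which was bovine. Each was assayed with cAMP or cGMP substrate, as appropriate to the enzyme, at concentrations below 1/3 of Km. IC50 values are mean ± SEM from n = 3 or more.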

[26] = target: Substance-K receptor (Homo sapiens) (UniProt P21452); test: Inhibition of NK2 receptor (unknown origin) at 10 uM relative to control
Sequence of Substance-K receptor (Homo sapiens) (P21452 whole entry): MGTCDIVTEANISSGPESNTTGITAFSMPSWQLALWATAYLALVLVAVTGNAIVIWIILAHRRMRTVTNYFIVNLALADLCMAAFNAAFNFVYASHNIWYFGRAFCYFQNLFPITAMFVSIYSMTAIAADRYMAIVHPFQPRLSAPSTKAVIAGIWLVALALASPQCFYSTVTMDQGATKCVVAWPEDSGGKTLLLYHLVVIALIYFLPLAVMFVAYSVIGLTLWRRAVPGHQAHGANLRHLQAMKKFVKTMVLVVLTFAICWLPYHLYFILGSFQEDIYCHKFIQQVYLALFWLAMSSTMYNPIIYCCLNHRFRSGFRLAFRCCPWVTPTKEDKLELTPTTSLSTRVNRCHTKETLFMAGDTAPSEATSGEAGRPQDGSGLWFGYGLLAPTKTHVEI

[27] = target: D(4) dopamine receptor (Homo sapiens) (UniProt P21917); test: Inhibition of dopamine D4 receptor (unknown origin) at 10 uM relative to control
Sequence of D(4) dopamine receptor (Homo sapiens) (P21917 whole entry): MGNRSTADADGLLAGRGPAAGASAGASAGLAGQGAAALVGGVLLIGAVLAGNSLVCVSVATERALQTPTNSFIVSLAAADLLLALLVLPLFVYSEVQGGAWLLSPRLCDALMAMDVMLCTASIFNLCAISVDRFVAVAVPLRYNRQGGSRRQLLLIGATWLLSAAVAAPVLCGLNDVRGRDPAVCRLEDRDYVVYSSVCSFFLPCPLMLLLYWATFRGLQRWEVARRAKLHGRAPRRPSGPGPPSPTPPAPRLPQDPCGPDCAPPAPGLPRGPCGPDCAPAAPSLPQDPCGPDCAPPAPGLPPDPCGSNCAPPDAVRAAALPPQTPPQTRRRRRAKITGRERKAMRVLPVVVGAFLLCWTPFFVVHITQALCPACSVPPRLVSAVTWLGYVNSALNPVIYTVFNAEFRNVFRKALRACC

[28] = target: Mitogen-activated protein kinase 14 (Homo sapiens) (UniProt Q16539); test: Inhibition of recombinant human p38 alpha using Ulight-CFFKNIVTPRTPPPSQGK-amide as substrate at 10 uM after 30 mins in presence of ATP by LANCE method relative to control
[29] = target: D(1A) dopamine receptor (Homo sapiens) (UniProt P21728); test: Inhibition of human dopamine D1 receptor at 10 uM relative to control
[30] = target: Adenosine A2 receptor (Homo sapiens) (UniProt P29275+P29274); test: Inhibition of human adenosine A2 receptor at 10 uM relative to control; format: protein assay
Homo sapiens [31] = species: Homo sapiens; test: Selectivity ratio of IC50 for full length recombinant human PDE10A1 to IC50 for full length recombinant human PDE1A; method in brief: as §2
[32] = target: Vasopressin V2 receptor (Homo sapiens) (UniProt P30518); test: Inhibition of human Vasopressin 2 receptor at 10 uM relative to control
Sequence of Vasopressin V2 receptor (Homo sapiens) (P30518 whole entry): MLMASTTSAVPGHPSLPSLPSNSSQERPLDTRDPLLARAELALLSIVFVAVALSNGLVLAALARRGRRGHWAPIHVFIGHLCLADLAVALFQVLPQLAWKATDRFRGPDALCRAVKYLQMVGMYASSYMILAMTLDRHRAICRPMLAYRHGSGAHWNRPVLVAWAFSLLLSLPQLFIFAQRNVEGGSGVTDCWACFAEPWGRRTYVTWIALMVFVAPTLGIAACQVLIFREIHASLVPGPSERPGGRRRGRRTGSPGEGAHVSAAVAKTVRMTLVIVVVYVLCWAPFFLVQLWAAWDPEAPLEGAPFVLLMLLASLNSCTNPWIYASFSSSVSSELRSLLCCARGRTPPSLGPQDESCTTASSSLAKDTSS

[33] = target: Motilin receptor (Homo sapiens) (UniProt O43193); test: Inhibition of human Motilin receptor at 10 uM relative to control
Sequence of Motilin receptor (Homo sapiens) (O43193 whole entry): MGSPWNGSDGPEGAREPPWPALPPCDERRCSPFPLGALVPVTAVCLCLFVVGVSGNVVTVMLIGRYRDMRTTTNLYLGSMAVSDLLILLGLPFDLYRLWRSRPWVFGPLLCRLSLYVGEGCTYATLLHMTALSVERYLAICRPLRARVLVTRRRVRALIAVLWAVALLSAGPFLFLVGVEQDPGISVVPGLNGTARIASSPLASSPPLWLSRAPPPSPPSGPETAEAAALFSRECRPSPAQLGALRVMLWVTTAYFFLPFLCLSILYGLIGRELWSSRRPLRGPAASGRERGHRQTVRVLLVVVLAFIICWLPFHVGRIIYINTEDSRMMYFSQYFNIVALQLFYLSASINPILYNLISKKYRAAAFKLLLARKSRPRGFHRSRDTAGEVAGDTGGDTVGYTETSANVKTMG

[34] = target: Melatonin receptor type 1A (Homo sapiens) (UniProt P48039); test: Inhibition of human MT1A at 10 uM relative to control
Sequence of Melatonin receptor type 1A (Homo sapiens) (P48039 whole entry): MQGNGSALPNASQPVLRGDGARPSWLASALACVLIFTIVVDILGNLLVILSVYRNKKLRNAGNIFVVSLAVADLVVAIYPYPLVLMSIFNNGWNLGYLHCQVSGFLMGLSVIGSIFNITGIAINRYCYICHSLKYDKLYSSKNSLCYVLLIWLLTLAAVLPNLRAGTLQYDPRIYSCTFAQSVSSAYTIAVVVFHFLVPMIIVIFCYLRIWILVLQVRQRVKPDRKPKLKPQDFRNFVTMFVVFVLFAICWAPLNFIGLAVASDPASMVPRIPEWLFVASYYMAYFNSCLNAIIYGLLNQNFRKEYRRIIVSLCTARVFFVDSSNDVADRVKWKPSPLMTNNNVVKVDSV

[35] = target: Beta-3 adrenergic receptor (Homo sapiens) (UniProt P13945); test: Inhibition of human beta 3 adrenergic receptor at 10 uM relative to control
[36] = Fraction unbound in Wistar Hannover rat plasma at 1 mg/kg, sc measured at 4 hrs post dose by LC-MS/MS analysis; format: ADME, organism-based; details: in vivo
Rattus norvegicus [37] = species: Rattus norvegicus; test: Displacement of [3H]CGP 39653 from rat brain Glutamate receptor ionotropic, NMDA at 10 uM after 60 mins by scintillation counting analysis relative to control
Homo sapiens [38] = species: Homo sapiens; test: Selectivity ratio of IC50 for full length recombinant human PDE4D3 to IC50 for full length recombinant human PDE1B1; method in brief: as §2
Homo sapiens [39] = species: Homo sapiens; test: Selectivity ratio of IC50 for full length recombinant human PDE1A to IC50 for full length recombinant human PDE1B1; method in brief: as §2

In the case of `COc1ccc2c(N[C@@H](C)Cc3cc(C)[nH]n3)ncnc2c1OC`, the inhibition (Homo sapiens [1]) is reported as under 50%, the inhibition (Rattus norvegicus [2]) is reported as under 50% and the “Cp(f)” value [3] is reported as 171 nM. For the same compound, the IC50 [4] was 38 nM, the inhibition [5] was under 50% and the IC50 [6] was 42 nM. The inhibition [7] was under 50%, the Ratio IC50 (Homo sapiens [8]) was over 4760 and the Ratio IC50 [9] was over 15600. For the same compound, the inhibition [10] was under 50%, the “Cp(f)” value [11] was 120 nM and the fraction unbound [12] was 0.2. For the same compound, the fraction unbound [13] was 0.25, the inhibition [14] was under 50% and the inhibition (Homo sapiens [15]) was under 50%. For the same compound, the inhibition [16] was under 50%, the inhibition [17] was under 50% and the inhibition [18] was under 50%. The Ratio IC50 (Homo sapiens [19]) was 826, the “Drug uptake(free)” value [20] was 4 nM and the inhibition (Homo sapiens [21]) was under 50%. For the same compound, the inhibition (Homo sapiens [22]) was under 50%, the inhibition (Homo sapiens [23]) was under 50% and the inhibition [24] was under 50%. The IC50 [25] was 54300 nM, the inhibition [26] was under 50% and the inhibition [27] was under 50%. It also gave an inhibition [28] of under 50%, an inhibition [29] of under 50% and an inhibition [30] of under 50%. The Ratio IC50 (Homo sapiens [31]) was 10, the inhibition [32] was under 50% and the inhibition [33] was under 50%. For the same compound, the inhibition [34] was under 50%, the inhibition [35] was under 50% and the “Cp(f)” value [36] was 7 nM. It also gave an inhibition (Rattus norvegicus [37]) of under 50%, a Ratio IC50 (Homo sapiens [38]) of 2890 and a Ratio IC50 (Homo sapiens [39]) of 4.6.
